Experimental data taken from publication PMC4207553 (Journal of Medicinal Chemistry, 2014).
Marks after values point to notes of the source that are not given here.

Legend:
[1] = Microsomal stability, mouse microsomes; assay type: in vitro ADME; settings: % remaining at 1 h
P. falciparum Dd2 = assay: P. falciparum asexual blood-stage growth inhibition; assay type: cell-based; settings: relative to compound 2
[2] = Metabolite identification study in mouse liver microsomes; assay type: in vitro ADME; settings: via N-demethylation at R1, hydroxylation, and combined events
hERG = hERG (Homo sapiens, UniProt Q12809); assay: hERG binding assay, [3H]astemizole displacement; settings: 10 μM, assay run by Ricera under identical conditions
Method in brief: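 Single-point radioligand displacement at 10 μM of test compound. The result is expressed as percent displacement relative to control. The run was made at a second contract laboratory under conditions identical to the first laboratory's assay.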

Sequence of hERG (Q12809 whole entry): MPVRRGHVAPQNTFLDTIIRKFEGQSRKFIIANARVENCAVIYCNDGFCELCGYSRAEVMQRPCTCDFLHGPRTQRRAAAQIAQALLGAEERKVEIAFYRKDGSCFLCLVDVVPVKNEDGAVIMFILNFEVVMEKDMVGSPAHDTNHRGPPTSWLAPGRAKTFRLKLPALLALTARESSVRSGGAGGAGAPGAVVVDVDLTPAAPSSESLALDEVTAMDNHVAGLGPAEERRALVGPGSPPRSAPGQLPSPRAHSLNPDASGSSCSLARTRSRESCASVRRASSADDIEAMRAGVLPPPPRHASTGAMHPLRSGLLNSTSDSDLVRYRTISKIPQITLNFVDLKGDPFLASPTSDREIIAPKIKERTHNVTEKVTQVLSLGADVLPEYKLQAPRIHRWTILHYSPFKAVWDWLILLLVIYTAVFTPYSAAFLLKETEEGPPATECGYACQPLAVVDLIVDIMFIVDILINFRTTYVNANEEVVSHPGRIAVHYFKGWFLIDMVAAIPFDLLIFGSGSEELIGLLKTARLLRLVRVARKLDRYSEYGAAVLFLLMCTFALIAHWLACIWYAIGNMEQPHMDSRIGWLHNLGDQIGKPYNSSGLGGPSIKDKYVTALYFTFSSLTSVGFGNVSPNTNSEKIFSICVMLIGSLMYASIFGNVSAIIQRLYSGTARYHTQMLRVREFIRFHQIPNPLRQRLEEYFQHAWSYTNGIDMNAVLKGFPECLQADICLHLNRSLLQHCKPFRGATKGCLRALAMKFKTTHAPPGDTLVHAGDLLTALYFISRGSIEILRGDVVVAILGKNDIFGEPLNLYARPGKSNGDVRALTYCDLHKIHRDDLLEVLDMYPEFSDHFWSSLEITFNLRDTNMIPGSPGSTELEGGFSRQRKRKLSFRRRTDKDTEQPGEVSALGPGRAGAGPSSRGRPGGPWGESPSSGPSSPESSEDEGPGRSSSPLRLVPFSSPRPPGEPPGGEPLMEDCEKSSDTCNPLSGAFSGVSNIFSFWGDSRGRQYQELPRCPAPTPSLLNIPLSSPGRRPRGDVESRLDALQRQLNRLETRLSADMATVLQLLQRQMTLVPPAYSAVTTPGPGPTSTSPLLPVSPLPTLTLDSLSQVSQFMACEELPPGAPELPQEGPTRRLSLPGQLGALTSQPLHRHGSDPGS

Cc1noc(C)c1NC(=O)Nc1ccc2c(c1)C(=O)N([C@@H](C)C[N+](C)(C)[O-])C[C@@H](C)[C@H](CN(C)S(=O)(=O)c1ccc(F)cc1)OCCCC[C@H](C)O2 [Compound 10]
Microsome Stability [1]: 35 % remaining

C[C@@H]1CN([C@@H](C)CN(C)C)C(=O)c2cc(NC(=O)NC3COC3)ccc2O[C@@H](C)CCCCO[C@H]1CN(C)S(=O)(=O)c1ccc(F)cc1 [Compound 4]
Microsome Stability [1]: 8 % remaining | fold less potent than 2 (Dd2 GI50) (P. falciparum Dd2): approximately 60 fold

CNC[C@H](C)N1C[C@@H](C)[C@H](CN(C)S(=O)(=O)c2ccc(F)cc2)OCCCCOc2ccc(NC(=O)Nc3c(C)noc3C)cc2C1=O [Compound 35]
Microsome Stability [1]: 65 % remaining

Cc1noc(C)c1NC(=O)Nc1ccc2c(c1)C(=O)N([C@@H](C)CN(C)C)C[C@@H](C)[C@H](CN(C)S(=O)(=O)c1ccc(F)cc1)OCCCC[C@H](C)O2 [Compound 5]
Microsome Stability [1]: 8 % remaining | metabolism in mouse liver microsomes [2]: extensively metabolized

C[C@@H]1CN([C@@H](C)CN(C)C)C(=O)c2cc(NC(=O)Nc3ccccc3)ccc2O[C@@H](C)CCCCO[C@H]1CN(C)S(=O)(=O)c1ccc(F)cc1 [Compound 2]
hERG, % displacement control (hERG): 95^b %

Cc1noc(C)c1NC(=O)Nc1ccc2c(c1)C(=O)N([C@@H](C)CN(C)C)C[C@@H](C)[C@H](CN(C)S(=O)(=O)c1ccc(F)cc1)OCCCCO2 [Compound 36]
Microsome Stability [1]: 15 % remaining

CCN(CC)C[C@H](C)N1C[C@@H](C)[C@H](CN(C)S(=O)(=O)c2ccc(F)cc2)OCCCC[C@H](C)Oc2ncccc2C1=O [Compound 23]
Microsome Stability [1]: <5% remaining

Cc1noc(C)c1NC(=O)Nc1ccc2c(c1)C(=O)N([C@@H](C)CN1CCOCC1)C[C@@H](C)[C@H](CN(C)S(=O)(=O)c1ccc(F)cc1)OCCCC[C@H](C)O2 [Compound 13]
Microsome Stability [1]: <5 % remaining

Cc1noc(C)c1NC(=O)Nc1ccc2c(c1)C(=O)N([C@@H](C)CNCC(C)(C)C)C[C@@H](C)[C@H](CN(C)S(=O)(=O)c1ccc(F)cc1)OCCCC[C@H](C)O2 [Compound 11]
Microsome Stability [1]: 5 % remaining

C[C@@H]1CN([C@@H](C)CN(C)C)C(=O)c2cc(NC(=O)Nc3ccc(F)cc3)ccc2O[C@@H](C)CCCCO[C@H]1CN(C)S(=O)(=O)c1ccc(F)cc1 [Compound 3]
Microsome Stability [1]: <5 % remaining

C[C@@H]1CN([C@@H](C)CN(C)C)C(=O)c2cccnc2O[C@@H](C)CCCCO[C@H]1CN(C)S(=O)(=O)c1ccc(F)cc1 [Compound 22]
Microsome Stability [1]: <5% remaining

CNC[C@H](C)N1C[C@@H](C)[C@H](CN(C)S(=O)(=O)c2ccc(F)cc2)OCCCC[C@H](C)Oc2ccc(NC(=O)Nc3c(C)noc3C)cc2C1=O [Compound 6]
Microsome Stability [1]: 51 % remaining | metabolism in mouse liver microsomes [2]: extensively metabolized

Cc1noc(C)c1NC(=O)Nc1ccc2c(c1)C(=O)N([C@@H](C)CNCC(F)(F)F)C[C@@H](C)[C@H](CN(C)S(=O)(=O)c1ccc(F)cc1)OCCCC[C@H](C)O2 [Compound 12]
Microsome Stability [1]: <5 % remaining

CCN(CC)C[C@H](C)N1C[C@@H](C)[C@H](CN(C)S(=O)(=O)c2ccc(F)cc2)OCCCC[C@H](C)Oc2ccc(NC(=O)Nc3c(C)noc3C)cc2C1=O [Compound 9]
Microsome Stability [1]: 5 % remaining
